Reference: ChEMBL document CHEMBL1142562, “Four new neuroprotective dihydropyranocoumarins from Angelica gigas” (2005)

Columns and labels:
Type in all cases: functional
Conditions in all cases: read-out: Activity
[1] = Neuroprotective effect against glutamate-stimulated rat cortical cells assessed as cell viability at 0.1 uM after 1 hr by LDH assay relative to control
Summary of the method: (§1)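 Mixed neuron–glia cortical cultures from Sprague-Dawley fetal rats (17-19 days old), matured ≥2 weeks and used at 17 days in vitro. Cultures were washed with DMEM and pretreated 1 h with compound in DMSO (0.1% final), then given 100 µM glutamate for 24 h. Viability was read as LDH efflux and expressed as % protection relative to control and glutamate-only cultures. Mean ± STD of three experiments, 5-6 cultures each.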

[2] = Neuroprotective effect against glutamate-stimulated rat cortical cells assessed as cell viability at 1 uM after 1 hr by LDH assay relative to control; summary of the method: as §1
[3] = Neuroprotective effect against glutamate-stimulated rat cortical cells assessed as cell viability at 10 uM after 1 hr by LDH assay relative to control; summary of the method: as §1

SMILES: C/C(=C\CO)C(=O)O[C@H]1Cc2cc3ccc(=O)oc3cc2OC1(C)C
- viability at 0.1 µM [1]: 33.2%
- viability at 1 µM [2]: 19.9%
- viability at 10 µM [3]: 1.2%

SMILES: C/C(=C\C(=O)O[C@H]1Cc2cc3ccc(=O)oc3cc2OC1(C)C)CO
- viability at 0.1 µM [1]: 38.4%
- viability at 1 µM [2]: 34.1%
- viability at 10 µM [3]: 35.1%

SMILES: C[C@@H]1O[C@]1(C)C(=O)O[C@H]1Cc2cc3ccc(=O)oc3cc2OC1(C)C
- viability at 0.1 µM [1]: 70%
- viability at 1 µM [2]: 52.5%
- viability at 10 µM [3]: 49%

SMILES: C[C@H]1O[C@@]1(C)C(=O)O[C@H]1Cc2cc3ccc(=O)oc3cc2OC1(C)C
- viability at 0.1 µM [1]: 47.5%
- viability at 1 µM [2]: 61.1%
- viability at 10 µM [3]: 56.7%

SMILES: N#Cc1cc2c(cc1[N+](=O)[O-])=NC(=O)C(=O)N=2
- viability at 0.1 µM [1]: 29%
- viability at 1 µM [2]: 40.5%
- viability at 10 µM [3]: 50.5%

SMILES: NC(CCCP(=O)(O)O)C(=O)O (racemic)
- viability at 0.1 µM [1]: 10%
- viability at 1 µM [2]: 25%
- viability at 10 µM [3]: 39%

SMILES: CC1(C)Oc2cc3oc(=O)ccc3cc2C[C@@H]1O [DECURSINOL]
- viability at 0.1 µM [1]: 33.4%
- viability at 1 µM [2]: 69.6%
- viability at 10 µM [3]: 40.7%

SMILES: CC(C)=CC(=O)O[C@H]1Cc2cc3ccc(=O)oc3cc2OC1(C)C [DECURSIN]
- viability at 0.1 µM [1]: 39%
- viability at 1 µM [2]: 50%
- viability at 10 µM [3]: 65.1%

SMILES: C[C@]12N[C@H](Cc3ccccc31)c1ccccc12 [DIZOCILPINE]
- viability at 0.1 µM [1]: 54%
- viability at 1 µM [2]: 65%
- viability at 10 µM [3]: 70%
